Hsp70 act: transcriptional activators of Hsp70; HeLa Hsp70 promoter luciferase reporter, luminescence; scaled: vehicle 0, proteasome-inhibitor control 100%; activation, % at 10 µM; actives 0.04% (n = 200,000);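 active = activation above the mean across all tested compounds plus 3 SD, cutoff set per campaign, cut at about 5.5% in these data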;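 note: 100% = MG132 at 30 µM as the positive control and 0% = DMSO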
H9c2 TAG inh: inhibitors of triacylglycerol accumulation | H9c2 cells, Nile Red lipid (TAG) fluorescence; cells loaded with 200 µM oleic acid | inhibition, % at 12.5 µM | actives 0.66% (n = 230,000) | AID 651582;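 active = pattern-corrected inhibition of lipid staining of at least 50% with the nuclear-stain viability signal not falling by more than 50%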;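 note: 0% = DMSO wells and 100% = triacsin C control wells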
ABHD5 PLIN5 PPI: ABHD5-PLIN5 protein interaction inhibition; Q00G26+Q8WTS1; Split G. princeps luciferase complementation, luminescence, 4 h; inhibition, % at 4 µM; actives 0.78% (n = 360,000); AID 602281;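 active = inhibition above the mean inhibition across every tested compound plus 3 SD, cut at about 22% in these data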;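 note: 0% = DMSO only wells and the 100% control is not disclosed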
GAA850 FXN act: increases GAA850 frataxin promoter reporter activity | HEK293 lucGAA850 FXN promoter luciferase reporter, 24 h; percent of 10 µM SAHA response | activation, % at 6 µM | actives 0.56% (n = 360,000);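 active = activation above the average of all compounds screened plus 3 SD, cutoff fixed separately per campaign, cut at about 7.5% in these data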;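 note: 0% = DMSO wells and 100% = 10 µM SAHA wells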
HIF act: HIF pathway transcriptional activation; U2OS HRE-luciferase reporter, luminescence; normalized: DMSO 0%, desferrioxamine 100%; activation, % at 7.5 µM (by protocol); actives 0.32% (n = 300,000); AID 1910;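 active = mean activation of at least 10% of the iron chelator positive control signal, with at least half of replicates also reaching 10%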
Rad51 HR inh: Rad51 (human) homologous recombination inhibition; Q06609; hRad51 DNA strand exchange, fluorescence dequenching; inhibition, % at 10 µM; actives 0.085% (n = 200,000);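 active = inhibition above 40% at the single screening dose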;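 note: 0% = DMSO control wells and 100% = blanks with heterologous ssDNA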
Target sequence (Q06609 whole entry, looked up): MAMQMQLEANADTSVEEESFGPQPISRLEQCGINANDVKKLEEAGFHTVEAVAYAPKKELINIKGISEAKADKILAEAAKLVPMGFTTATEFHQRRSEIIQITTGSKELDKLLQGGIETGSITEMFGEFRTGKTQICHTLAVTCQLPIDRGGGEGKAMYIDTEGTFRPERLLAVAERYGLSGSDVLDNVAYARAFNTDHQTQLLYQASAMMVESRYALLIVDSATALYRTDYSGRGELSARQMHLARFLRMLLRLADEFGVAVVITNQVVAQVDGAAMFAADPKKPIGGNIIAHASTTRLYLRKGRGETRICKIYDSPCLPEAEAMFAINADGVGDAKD
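Test system: preformed human Rad51 ssDNA filaments. Compound dosing: single dose, 10 µM final compound. Incubation: filaments 15 min 37 °C, then compound 30 min. Technique: FRET fluorescence dequenching, excitation 485 nm, emission 520 nm. Read-out basis: percent inhibition from fluorescence, normalised to plate control and blank means. Benchmarks: plate controls and plate blanks.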
GAA30 FXN cntr: GAA30 FXN promoter activation counter-screen; shares compounds with GAA850 FXN act; HEK293 lucGAA30 FXN promoter luciferase, 24 h; DMSO = 0%, 5 µM ipriflavone = 100%; activation, % at 6 µM; actives 66% (n = 1,900); AID 588350;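 active = mean activation above the mean of solvent-only control wells plus 3 SD, cut at about 22% in these data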;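 note: counterscreen of GAA850 promoter hits where activity marks nonselective or luminescence artifacts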
FXN GAA850 conf: GAA850 FXN promoter activation confirmation | HEK293 lucGAA850 FXN promoter luciferase reporter, 24 h; 100% = activation by SAHA | actives 86% (n = 1,900) | AID 588351 | activation, % at 6 µM | shares compounds with GAA850 FXN act;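 active = mean activation above a set limit taken from the primary screen, cut at about 8% in these data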;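 note: 0% = DMSO wells and 100% = 10 µM SAHA wells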
* marks the source's active call; other numbers are inactive results; nt = no result given; ! = not active in a repeat. In the library only some 1.9% were active in any assay of this set; here they are far more common.

SMILES	Hsp70 act	H9c2 TAG inh	ABHD5 PLIN5 PPI	GAA850 FXN act	HIF act	Rad51 HR inh	GAA30 FXN cntr	FXN GAA850 conf
O=S1(=O)N=C(Nc2ccc(N3CCOCC3)c(Cl)c2)c2ccccc21	0.6	-7.3	0.4	8.4*	3.5	12.4	103.2*	33.7*
CN(Cc1ccccc1)c1nc(N)c([N+](=O)[O-])c(Nc2cccc(F)c2)n1	0.1	nt	1.1	9.6*	-1.1	-1.2	27.2*	16.6*
O=C1COc2ccc(C(=O)CCl)cc2N1	nt	-0.9	6.3	9.8*	-1.3	19.5	202.3*	-13.0
CCCCCCn1c(N2CCN(c3cccc(Cl)c3)CC2)nc2c1c(=O)[nH]c(=O)n2C	0.1	32.1	-2.7	-1.3	-0.1	-6.4	nt	nt
CN1CCN(C2CCN(Cc3ccc(O)c4ncccc34)CC2)CC1	nt	-9.9	-4.1	0.6	nt	nt	nt	nt
Oc1ccc(-c2csc(-c3ccccc3)n2)cc1O	-0.4	nt	-3.0	8.8*	3.6	-7.0	40.8*	33.6*
Cc1nc([N+](=O)[O-])c(Br)n1CC(=O)c1ccccc1	-0.2	-1.3	14.1	-0.1	0.6	16.7	nt	nt
Cc1ccnc(NC(=O)CCCOc2cc(=O)n(C)c3ccccc23)c1	3.6	78.1	-0.3	8.8*!	1.0	-2.2	68.5*	60.5*
Cc1nc(-[n+]2nc(-c3ccncc3)nn2-c2ccccc2)sc1C	nt	nt	0.8	nt	nt	nt	nt	nt
CC(C)OP(=O)(c1ccc(N(C)C)cc1)C(O)c1ccc(C(C)C)cc1 (stereo unspecified)	nt	nt	-1.9	11.5*	-0.6	nt	29.2*	13.2*
Cc1ccc2c(COC(=O)c3ccccc3Cl)cc(=O)oc2c1	nt	nt	0.2	8.5*	4.3	nt	126.3*	42.4*
O=C(C[C@H]1C[C@H](C(=O)N2CCCCC2)[C@@]2(CCc3ccccc3)c3[nH]c4ccc(Cl)cc4c3CCN2C1=O)NCCc1ccccn1	nt	42.5	0.3	-3.1	nt	nt	nt	nt
O=C(c1ccc2c(c1)OCO2)N1CCN(S(=O)(=O)c2ccc(Br)cc2Cl)CC1	nt	-4.8	-4.1	0.4	nt	nt	nt	nt
C(=N\n1cnc2ccccc21)/c1cccnc1	0.1	nt	1.2	1.6	1.0	-8.4	nt	nt
CCc1ccc(C(=O)NC(CC(C)C)C(=O)O)cc1 (stereo unspecified)	-0.3	nt	0.8	20.4*	-0.4	-5.8	20.5	6.2
Cn1c(N)c(C(=O)CSc2ccc3c(c2)OCCO3)c(=O)n(C)c1=O	-0.5	-7.1	-3.6	0.1	1.1	-8.9	nt	nt
CCOc1ccccc1Nc1nnc(SCC(=O)Nc2nc(-c3ccc(OC)cc3)cs2)s1	-0.3	35.5	5.2	2.6	0.8	-27.7	nt	nt
CCOCc1nnc(NC(=O)c2cc(Cl)ccc2OC)s1	0.0	7.3	7.4	1.1	0.6	-3.1	nt	nt
CC(=O)c1ccc(-c2cccc([C@H]3[C@@H]4C=CC[C@@H](C)[C@@H]4C(=O)N3Cc3ccccc3)c2)cc1	nt	-9.1	-1.7	1.2	nt	nt	nt	nt
COc1ccc([C@@H]2[C@@H]3C(=O)N(C(C)(C)C)C(=O)[C@@H]3[C@]3(CC(C)C)C(=O)N(c4cccc(F)c4)C(=O)N23)cc1	nt	-6.5	0.6	15.1*	0.8	nt	46.0*	16.0*
CCn1c(SCC(=O)NCCc2ccc(OC)c(OC)c2)nc2c([nH]c3ccccc32)c1=O	nt	71.9	4.7	14.1*	nt	nt	26.2*	8.2*
CCOC(=O)c1oc2c(c1C)/C(=N/O)CCC2	-0.2	16.5	1.2	8.0*	1.4	nt	64.9*	22.8*
Cc1cccc(NC(=O)c2ccc(NC(C)c3ccccc3)c([N+](=O)[O-])c2)n1 (stereo unspecified)	-0.1	-5.7	4.5	-0.9	0.1	nt	nt	nt
Cn1c(SCc2ccccc2)nc(N)c(N=O)c1=O	nt	25.2	7.0	10.6*	nt	nt	-10.1	18.8*
OCCCn1c(C2CCCN2c2nc(-c3ccc(Cl)cc3)cs2)nc2cc(Cl)c(Cl)cc21 (stereo unspecified)	nt	39.3	-1.7	1.9	0.1	-7.2	nt	nt
CCCOc1ccc(CNC(=O)Cc2cccs2)cc1	nt	nt	-0.2	2.8	2.1	nt	nt	nt

Screening results: PubChem, several laboratories
